pIC50: −log10 of the molar value.
What was measured:
[1] = molecular target: T1, Broad substrate specificity ATP-binding cassette transporter ABCG2 (Homo sapiens, UniProt Q9UNQ0); assay: Inhibition of human ABCG2-mediated pheophorbide A efflux in HEK293/R482 cells incubated for 1 hr by FACScan flow cytometry; assay type: cell-based
T1 sequence (Q9UNQ0 whole entry): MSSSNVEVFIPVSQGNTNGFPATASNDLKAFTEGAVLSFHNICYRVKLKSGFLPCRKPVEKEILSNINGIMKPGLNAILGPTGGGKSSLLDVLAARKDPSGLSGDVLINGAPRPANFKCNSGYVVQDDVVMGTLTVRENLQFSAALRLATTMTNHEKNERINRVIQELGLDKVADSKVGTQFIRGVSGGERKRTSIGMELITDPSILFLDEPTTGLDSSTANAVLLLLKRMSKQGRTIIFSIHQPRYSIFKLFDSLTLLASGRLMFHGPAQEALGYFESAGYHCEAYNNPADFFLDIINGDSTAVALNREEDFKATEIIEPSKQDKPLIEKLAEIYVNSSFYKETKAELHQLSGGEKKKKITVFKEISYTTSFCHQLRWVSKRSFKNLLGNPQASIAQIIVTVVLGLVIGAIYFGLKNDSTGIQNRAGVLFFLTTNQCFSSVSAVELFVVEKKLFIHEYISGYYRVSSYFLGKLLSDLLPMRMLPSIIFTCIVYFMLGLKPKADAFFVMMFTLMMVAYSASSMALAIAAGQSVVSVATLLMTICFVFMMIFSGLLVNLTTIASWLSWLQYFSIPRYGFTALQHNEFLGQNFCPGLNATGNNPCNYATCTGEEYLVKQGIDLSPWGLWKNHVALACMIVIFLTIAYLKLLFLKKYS
Summary of the method: (§1)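 Cells held drug-free 7 days. 3 × 10^5 cells were suspended in IMDM with 5% FCS and loaded with pheophorbide A (ex 395/em 670 nm) for 1 h, with or without LCA (20 μM for single-concentration accumulation) or Ko143 3 μM as reference. Read immediately by flow cytometry. Efflux inhibition was run over a concentration range; mean ± SD of three experiments.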

HEK293 [2] = assay: Effect on mitoxantrone-induced cytotoxicity against HEK293 cells assessed as fold change in mitoxantrone IC50 at 2 uM after 72 hrs by CCK8 assay relative to mitoxantrone IC50; assay type: cell-based; conditions: human, hek293, 72 h
Summary of the method: (§2)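 Reversal assay in parental pcDNA-HEK293 and transfected HEK293 lines (ABCB1 for colchicine, ABCC1 for etoposide, ABCG2 for mitoxantrone/topotecan). Substrate drug series was given with or without nontoxic modulator (0.5, 1.0, 2.0 or 3.0 μM) for 72 h, with a CCK-8 read-out. Fold-reversal is substrate IC50 without modulator divided by IC50 with modulator. Three independent experiments.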

[3] = molecular target: T1, Broad substrate specificity ATP-binding cassette transporter ABCG2; assay: Inhibition of ABCG2 (unknown origin)-mediated pheophorbide A efflux in H460-MX20 cells incubated for 1 hr by FACScan flow cytometry; assay type: cell-based; summary of the method: as §1
S1 [4] = assay: Effect on mitoxantrone-induced cytotoxicity against human S1 cells assessed as fold change in mitoxantrone IC50 at 1 uM after 72 hrs by MTT assay relative to mitoxantrone IC50; assay type: functional
Summary of the method: (§3)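 Parental S1 colon and H460 lung cancer cells were exposed for 72 h to a mitoxantrone or topotecan concentration series, with or without modulator at 0.5–3.0 μM, and read by MTT. Fold-reversal is IC50 without modulator divided by IC50 with modulator, taken from dose-response curves of three independent experiments.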

[5] = molecular target: T1, Broad substrate specificity ATP-binding cassette transporter ABCG2; assay: Reversal of ABCG2 (unknown origin)-mediated multidrug resistance in human S1-M1-80 cells assessed as fold-change in mitoxantrone IC50 at 3 uM after 72 hrs by MTT assay relative to mitoxantrone IC50; assay type: cell-based; conditions: s1-m1-80, 72 h
Summary of the method: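 MTT readout in S1-M1-80 colon cancer cells (mitoxantrone-selected, held in 80 μM mitoxantrone, then drug-free 7 days before assay). Cells were seeded at 5000/well for 24 h, then given increasing mitoxantrone or topotecan with DMSO or non-toxic modulator for 72 h at 37 °C. IC50 came from fitted dose-response curves (at least three independent experiments). Fold-reversal = IC50 without modulator ÷ IC50 with modulator.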

NCI-H460 [6] = assay: Effect on mitoxantrone-induced cytotoxicity against human H460 cells assessed as fold change in mitoxantrone IC50 at 2 uM after 72 hrs by MTT assay relative to mitoxantrone IC50; assay type: functional; summary of the method: as §3
S1-M1-80 [7] = assay: Potentiation of topotecan-induced apoptosis in human S1-M1-80 cells harboring ABCG2 (unknown origin) assessed as viable cells at 10 uM incubated for 48 hrs by annexin V/propidium iodide staining based flow cytometry (reference value: 90.6%); assay type: functional; conditions: S1-M1-80, 48 h, read-out: Activity
[8] = molecular target: T1, Broad substrate specificity ATP-binding cassette transporter ABCG2; assay: Reversal of human ABCG2-mediated multidrug resistance in HEK293/R482 cells assessed as fold-change in topotecan IC50 at 2 uM after 72 hrs by CCK8 relative to topotecan IC50; assay type: cell-based
Summary of the method: (§4)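 Cells were seeded at 5000/well for 24 h, then given colchicine, etoposide, mitoxantrone or topotecan ± non-toxic modulator (0.5–3.0 μM) for 72 h, with DMSO up to 0.5%. IC50 came from fitted curves (mean ± SD, three experiments). Fold-reversal = IC50 without modulator ÷ IC50 with modulator.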

S1-M1-80 [9] = assay: Potentiation of topotecan-induced apoptosis in human S1-M1-80 cells harboring ABCG2 (unknown origin) assessed as late apoptotic cells at 10 uM incubated for 48 hrs by annexin V/propidium iodide staining based flow cytometry (reference value: 6%); assay type: functional
S1-M1-80 [10] = assay: Induction of apoptosis in human S1-M1-80 cells harboring ABCG2 (unknown origin) assessed as viable cells at 10 uM incubated for 48 hrs by annexin V/propidium iodide staining based flow cytometry (reference value: 93.9%); assay type: functional; conditions: S1-M1-80, 48 h, read-out: Activity
HEK293 [11] = assay: Effect on Colchicine-induced cytotoxicity against HEK293 cells assessed as fold change in colchicine IC50 at 1 uM after 72 hrs by CCK8 assay relative to colchicine IC50; assay type: cell-based; conditions: human, hek293, 72 h; summary of the method: as §2
S1 [12] = assay: Cytotoxicity against human S1 cells after 72 hrs by MTT assay; assay type: functional, cell-based; conditions: S1, 72 h
Summary of the method: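 Cells seeded at 5000/well, allowed 24 h, then exposed to a concentration series for 72 h at 37 °C in DMSO vehicle (up to 0.5% v/v). HEK293 lines were read with CCK-8 and cancer lines with MTT. IC50 was taken from fitted dose-response curves over at least three independent experiments. Lines were kept drug-free for 7 days before assay.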

NCI-H460 [13] = assay: Effect on mitoxantrone-induced cytotoxicity against human H460 cells assessed as fold change in mitoxantrone IC50 at 1 uM after 72 hrs by MTT assay relative to mitoxantrone IC50; assay type: functional; summary of the method: as §3
HEK293 [14] = assay: Induction of pheophorbide A accumulation in HEK293 cells at 20 uM incubated for 1 hr by FACScan flow cytometry; assay type: cell-based; conditions: human, hek293, 1 h; summary of the method: as §1
HEK293 [15] = assay: Effect on Colchicine-induced cytotoxicity against HEK293 cells assessed as fold change in colchicine IC50 at 2 uM after 72 hrs by CCK8 assay relative to colchicine IC50; assay type: cell-based; conditions: human, hek293, 72 h; summary of the method: as §2
HEK293 [16] = assay: Effect on mitoxantrone-induced cytotoxicity against HEK293 cells assessed as fold change in mitoxantrone IC50 at 3 uM after 72 hrs by CCK8 assay relative to mitoxantrone IC50; assay type: cell-based; conditions: human, hek293, 72 h; summary of the method: as §2
[17] = molecular target: T1, Broad substrate specificity ATP-binding cassette transporter ABCG2; assay: Reversal of human ABCG2-mediated multidrug resistance in HEK293/R482 cells assessed as fold change in mitoxantrone IC50 at 0.5 uM after 72 hrs by CCK8 assay relative to mitoxantrone IC50; assay type: cell-based; summary of the method: as §4

`C=CC(C)(C)c1cc(/C=C/C(=O)c2ccc(O)cc2)c(OC)cc1O` [LICOAGROCHACONE A] was tested, and the “inhibition (INH)” value [1] was “Dose-dependent effect”, the “fold change (FC)” value (HEK293 [2]) was 1 and the “inhibition (INH)” value [3] was “Dose-dependent effect”. The “fold change (FC)” value (S1 [4]) was 1.1, the “fold change (FC)” value [5] was 48.1 and the “fold change (FC)” value (NCI-H460 [6]) was 1.1. For the same compound, the viability at 10 µM (S1-M1-80 [7]) was 67.8%, the “fold change (FC)” value [8] was 4.6 and the Activity (S1-M1-80 [9]) was 22.5%. For the same compound, the viability at 10 µM (S1-M1-80 [10]) was 94.4%, the “fold change (FC)” value (HEK293 [11]) was 1.1 and the pIC50 (S1 [12]) was 4.30 to 5.00. For the same compound, the “fold change (FC)” value (NCI-H460 [13]) was 1.1, the Activity (HEK293 [14]) was “Non-Toxic” and the “fold change (FC)” value (HEK293 [15]) was 0.9. For the same compound, the “fold change (FC)” value (HEK293 [16]) was 1 and the “fold change (FC)” value [17] was 2.7.
